Experimental data taken from ChEMBL document CHEMBL1144412, “High affinity central benzodiazepine receptor ligands: synthesis and biological evaluation of a series of phenyltriazolobenzotriazindione derivatives” (J Med Chem, 2005).

How the values were obtained:
[1] = biological target: GABA-A receptor; anion channel; assay: Displacement of [3H]flumazenil from bovine benzodiazepine receptor GABA-A channel of brain membranes; set-up: species or system Bos taurus
[2] = biological target: GABA A receptor alpha-2/beta-2/gamma-2 (Rattus norvegicus, UniProt P18508+P23576+P63138); assay: Displacement of [3H]flumazenil from rat GABA-A Gamma-aminobutyric acid A receptor alpha-2-beta-2-gamma-2 expressed in HEK293 cells; format: cell-based
Sequence of GABA A receptor alpha-2/beta-2/gamma-2 (P18508 whole entry): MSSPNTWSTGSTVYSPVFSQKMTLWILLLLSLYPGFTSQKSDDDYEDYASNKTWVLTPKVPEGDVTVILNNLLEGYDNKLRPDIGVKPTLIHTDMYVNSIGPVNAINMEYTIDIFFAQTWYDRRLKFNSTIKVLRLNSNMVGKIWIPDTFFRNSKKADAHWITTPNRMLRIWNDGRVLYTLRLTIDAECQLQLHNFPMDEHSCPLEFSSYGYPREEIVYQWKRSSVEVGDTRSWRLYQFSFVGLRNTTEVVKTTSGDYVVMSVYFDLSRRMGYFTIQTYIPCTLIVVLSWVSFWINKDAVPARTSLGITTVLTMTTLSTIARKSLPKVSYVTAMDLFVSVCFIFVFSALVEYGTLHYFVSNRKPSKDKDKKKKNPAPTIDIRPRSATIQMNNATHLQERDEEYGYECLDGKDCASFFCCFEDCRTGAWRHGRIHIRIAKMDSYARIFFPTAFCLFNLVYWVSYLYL
Sequence of GABA A receptor alpha-2/beta-2/gamma-2 (P23576 whole entry): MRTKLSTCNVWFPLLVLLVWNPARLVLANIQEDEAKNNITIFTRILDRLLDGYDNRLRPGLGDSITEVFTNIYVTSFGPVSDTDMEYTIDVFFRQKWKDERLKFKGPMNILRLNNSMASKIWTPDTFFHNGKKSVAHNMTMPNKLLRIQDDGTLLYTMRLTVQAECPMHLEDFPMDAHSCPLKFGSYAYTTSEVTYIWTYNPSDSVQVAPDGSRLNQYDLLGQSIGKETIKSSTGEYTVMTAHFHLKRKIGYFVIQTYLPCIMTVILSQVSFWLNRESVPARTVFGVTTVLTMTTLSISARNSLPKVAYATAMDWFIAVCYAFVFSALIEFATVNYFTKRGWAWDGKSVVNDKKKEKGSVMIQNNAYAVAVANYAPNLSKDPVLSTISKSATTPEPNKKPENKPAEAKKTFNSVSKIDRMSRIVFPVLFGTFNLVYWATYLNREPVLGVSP
Sequence of GABA A receptor alpha-2/beta-2/gamma-2 (P63138 whole entry): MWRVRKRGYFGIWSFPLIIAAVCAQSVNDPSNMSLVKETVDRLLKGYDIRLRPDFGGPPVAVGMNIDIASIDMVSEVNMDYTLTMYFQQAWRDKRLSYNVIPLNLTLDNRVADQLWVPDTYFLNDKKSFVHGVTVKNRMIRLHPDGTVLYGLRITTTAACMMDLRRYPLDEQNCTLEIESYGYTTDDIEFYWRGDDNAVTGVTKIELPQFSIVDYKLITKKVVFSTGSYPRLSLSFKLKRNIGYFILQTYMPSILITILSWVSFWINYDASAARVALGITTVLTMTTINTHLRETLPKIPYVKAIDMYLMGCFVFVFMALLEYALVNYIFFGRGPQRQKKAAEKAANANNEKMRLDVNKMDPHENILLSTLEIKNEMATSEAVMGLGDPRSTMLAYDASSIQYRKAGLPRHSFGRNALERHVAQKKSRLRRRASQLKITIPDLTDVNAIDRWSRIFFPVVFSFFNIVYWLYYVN
Summary of the method: (§1)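 HEK293 cells stably expressing each rat subtype, grown in DMEM/F-12 with 10% FBS at 37 °C, 5% CO2. Harvested cells were homogenized in 10 mM potassium phosphate pH 7.4 and spun at 48 000g for 30 min at 4 °C. Pellets were washed and resuspended with 100 mM KCl. Ki from three determinations.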

[3] = biological target: GABA A receptor alpha-5/beta-3/gamma-2 (Rattus norvegicus, UniProt P18508+P19969+P63079); assay: Displacement of [3H]flumazenil from rat GABA-A Gamma-aminobutyric acid A receptor alpha-5-beta-3-gamma-2 expressed in HEK293 cells; format: cell-based
Sequence of GABA A receptor alpha-5/beta-3/gamma-2 (P18508 whole entry): as the sequence (P18508 whole entry) above
Sequence of GABA A receptor alpha-5/beta-3/gamma-2 (P19969 whole entry): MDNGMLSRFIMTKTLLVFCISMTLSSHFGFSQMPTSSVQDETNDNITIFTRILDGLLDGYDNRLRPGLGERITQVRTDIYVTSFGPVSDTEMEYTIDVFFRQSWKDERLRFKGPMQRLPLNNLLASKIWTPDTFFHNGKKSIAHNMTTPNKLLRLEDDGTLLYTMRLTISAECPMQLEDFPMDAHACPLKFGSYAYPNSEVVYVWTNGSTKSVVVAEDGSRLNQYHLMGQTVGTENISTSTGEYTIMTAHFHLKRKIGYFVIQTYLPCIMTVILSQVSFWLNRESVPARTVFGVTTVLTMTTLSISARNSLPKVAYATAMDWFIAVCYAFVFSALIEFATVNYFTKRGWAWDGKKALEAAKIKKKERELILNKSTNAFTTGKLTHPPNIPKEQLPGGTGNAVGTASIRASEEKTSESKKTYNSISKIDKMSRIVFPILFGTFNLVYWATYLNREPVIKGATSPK
Sequence of GABA A receptor alpha-5/beta-3/gamma-2 (P63079 whole entry): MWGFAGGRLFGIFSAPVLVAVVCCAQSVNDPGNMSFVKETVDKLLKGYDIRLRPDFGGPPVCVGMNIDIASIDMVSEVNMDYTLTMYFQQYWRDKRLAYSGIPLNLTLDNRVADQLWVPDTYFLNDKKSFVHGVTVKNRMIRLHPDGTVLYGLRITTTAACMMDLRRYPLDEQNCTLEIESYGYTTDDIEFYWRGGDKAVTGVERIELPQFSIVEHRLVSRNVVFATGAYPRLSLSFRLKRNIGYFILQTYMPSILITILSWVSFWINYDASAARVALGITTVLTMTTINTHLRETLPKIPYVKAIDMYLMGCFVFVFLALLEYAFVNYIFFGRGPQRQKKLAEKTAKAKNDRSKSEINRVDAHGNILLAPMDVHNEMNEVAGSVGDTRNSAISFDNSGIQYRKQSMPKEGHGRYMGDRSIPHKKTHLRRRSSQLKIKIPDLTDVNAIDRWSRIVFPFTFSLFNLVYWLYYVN
Summary of the method: as §1, with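 “KCl. Incubated with [3H]flumazenil 1-2 nM and compound 10-9-10-5 M for 1 h at 4 °C. […]” for “KCl.”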

[4] = biological target: GABA-A receptor; alpha-1/beta-2/gamma-2 (Rattus norvegicus, UniProt P18508+P62813+P63138); assay: Displacement of [3H]flumazenil from rat GABA-A Gamma-aminobutyric acid A receptor alpha-1-beta-2-gamma-2 expressed in HEK293 cells; format: cell-based; summary of the method: as §1
Sequence of GABA-A receptor; alpha-1/beta-2/gamma-2 (P18508 whole entry): as the sequence (P18508 whole entry) above
Sequence of GABA-A receptor; alpha-1/beta-2/gamma-2 (P62813 whole entry): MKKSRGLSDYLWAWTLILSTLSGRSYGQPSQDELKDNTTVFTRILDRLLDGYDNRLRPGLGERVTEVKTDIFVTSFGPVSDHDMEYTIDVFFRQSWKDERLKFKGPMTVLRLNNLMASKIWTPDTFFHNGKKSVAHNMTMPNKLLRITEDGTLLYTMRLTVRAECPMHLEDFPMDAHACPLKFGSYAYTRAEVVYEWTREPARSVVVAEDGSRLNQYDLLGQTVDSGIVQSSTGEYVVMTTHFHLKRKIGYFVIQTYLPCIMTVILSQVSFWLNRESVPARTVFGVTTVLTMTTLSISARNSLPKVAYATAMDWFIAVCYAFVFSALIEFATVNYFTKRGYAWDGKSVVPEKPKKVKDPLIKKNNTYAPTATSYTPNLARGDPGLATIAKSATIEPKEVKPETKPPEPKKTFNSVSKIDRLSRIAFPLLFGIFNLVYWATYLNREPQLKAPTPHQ
Sequence of GABA-A receptor; alpha-1/beta-2/gamma-2 (P63138 whole entry): as the sequence (P63138 whole entry) above

Row | Compound | Ki [1] [nM] | Ki [2] [nM] | Ki [3] [nM] | Ki [4] [nM]
1 | Cc1ccc(-c2nn3c(=O)[nH]c4ccccc4n3c2=O)cc1 | 616 |  |  | 
2 | COc1ccc(-c2nn3c(=O)[nH]c4ccc(Cl)cc4n3c2=O)cc1 | 6 | 18 | 7.57 | 1.82
3 | O=c1[nH]c2ccc(Cl)cc2n2c(=O)c(-c3ccc(F)cc3)nn12 | 56 |  |  | 
4 | O=c1[nH]c2ccccc2n2c(=O)c(-c3ccc(F)cc3)nn12 | 54 |  |  | 
5 | COc1ccc(-c2nn3c(=O)[nH]c4ccccc4n3c2=O)cc1 | 11 | 14.3 | 17.2 | 3.76
6 | O=c1[nH]c2ccccc2n2c(=O)c(-c3ccccc3)nn12 | 22 | 27.6 | 24.1 | 9.14
7 | Cc1ccc(-c2nn3c(=O)[nH]c4ccc(Cl)cc4n3c2=O)cc1 | 185 |  |  | 
8 | O=c1[nH]c2ccccc2n2c(=O)c(-c3ccc(Cl)cc3)nn12 | 169 |  |  | 
9 | O=c1[nH]c2ccccc2n2c(=O)c(-c3ccc(Br)cc3)nn12 | 224 |  |  | 
10 | O=c1[nH]c2ccccc2n2c(=O)c(-c3ccccc3F)nn12 | > 10000 |  |  | 
11 | COc1ccc(-c2nn3c(=O)[nH]c4ccccc4n3c2=O)cc1OC | > 10000 |  |  | 
12 | O=c1[nH]c2ccc(Cl)cc2n2c(=O)c(-c3ccc(Cl)cc3)nn12 | 38 |  |  | 
13 | O=c1[nH]c2ccc(Cl)cc2n2c(=O)c(-c3ccccc3)nn12 | 2.8 | 13.9 | 10.3 | 1.74
14 | O=C1CN=C(c2ccccc2Cl)c2cc([N+](=O)[O-])ccc2N1 [CLONAZEPAM] | 0.85 |  |  | 
